Converted amounts (≈) assume the structure as drawn.
Assays:
[1] = molecular target: Botulinum neurotoxin type A (Clostridium botulinum, UniProt P0DPI0)
[2] = test system: Plasma; assay: Half life in human plasma at 1 uM by LC-MS/MS analysis; format: ADME, cell-free
In short: (§1)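 Compound at 1.0 μM was incubated in plasma at 37 °C and sampled at 0, 1, 3, 5 and 24 h. Proteins were precipitated with cold acetonitrile containing internal standard, and samples were analysed by LC–MS/MS for percent remaining. Half-life came from regression analysis.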

[3] = Aqueous solubility of the compound at pH 6.8 after 24 hrs by shake flask method; format: physicochemical; details: buffer, pH 6.8, 24 h
In short: (§2)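 Miniaturized shake-flask method: analyte at 1.0 mM in aqueous solution at pH 1.0 or 6.8, shaken gently (600 rpm) in a syringeless filter at room temperature for 24 h. Filtrate was collected after a further 30 min, diluted in 50:50 MeCN/water with 0.1% formic acid, and analysed by LC–MS/MS. Calibration range was 0.05–12.5 μM at pH 6.8 and 5.0–25000 μM at pH 1.0.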

[4] = test system: Plasma; assay: Metabolic stability in Sprague-Dawley rat plasma assessed as compound remaining at 1 uM measured at 3 hrs by LC-MS/MS analysis; format: ADME, cell-free
In short: as §1

[5] = test system: Liver microsome; assay: Half life in human liver microsomes at 1 uM by reversed phase LC/MS analysis; format: ADME
In short: (§3)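 Liver microsomes were from humans (pooled from 10 male donors) or male Sprague–Dawley rats aged 8–10 weeks. Incubations used 0.125 mg/mL total protein and 1.0 μM drug at 37 °C, sampled at 0, 5, 15, 30 and 60 min. Parent-to-product transitions were read by reversed-phase LC with triple quadrupole MS, and % remaining was taken relative to time zero. t1/2 = −ln(2)/k, with k from log–linear regression.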

[6] = Aqueous solubility of the compound at pH 1 after 24 hrs by shake flask method; format: physicochemical
In short: as §2

[7] = test system: Liver microsome; assay: Drug metabolism in human liver microsomes assessed as metabolic rate at 1 uM by reversed phase LC/MS analysis; format: ADME
In short: as §3

[8] = test system: Liver microsome; assay: Half life in Sprague-Dawley rat liver microsomes at 1 uM by reversed phase LC/MS analysis; format: ADME
In short: as §3

[9] = test system: Liver microsome; assay: Drug metabolism in Sprague-Dawley rat liver microsomes assessed as metabolic rate at 1 uM by reversed phase LC/MS analysis; format: ADME
In short: as §3

[10] = test system: Plasma; assay: Half life in Sprague-Dawley rat plasma at 1 uM by LC-MS/MS analysis; format: ADME, cell-free
In short: as §1

Chain of Botulinum neurotoxin type A (P0DPI0 2-448 limits assumed): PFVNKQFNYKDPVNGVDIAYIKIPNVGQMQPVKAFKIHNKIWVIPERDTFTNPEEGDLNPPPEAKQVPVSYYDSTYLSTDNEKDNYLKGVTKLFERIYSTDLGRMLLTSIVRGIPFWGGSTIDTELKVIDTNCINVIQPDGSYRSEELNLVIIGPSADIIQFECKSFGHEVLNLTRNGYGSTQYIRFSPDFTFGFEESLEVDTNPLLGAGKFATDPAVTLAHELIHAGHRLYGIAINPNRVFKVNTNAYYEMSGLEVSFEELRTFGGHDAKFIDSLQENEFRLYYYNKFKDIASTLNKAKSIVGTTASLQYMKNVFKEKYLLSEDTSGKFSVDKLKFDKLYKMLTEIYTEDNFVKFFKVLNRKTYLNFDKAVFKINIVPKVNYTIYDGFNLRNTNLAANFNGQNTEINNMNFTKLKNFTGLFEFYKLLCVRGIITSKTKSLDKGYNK

In the case of Cc1cccc(NC(c2ccc(C)s2)c2ccc3ccc(C)nc3c2O)n1 (stereo not given), the IC50 [1] is reported as > 100000 nM.
With Cc1ccc(C(Nc2ccccn2)c2ccc3cccnc3c2O)cc1 (stereo not given) the IC50 [1] was 2500 nM.
In the case of CCCC(=O)NC(c1ccccc1Cl)c1ccc2cccnc2c1O (stereo not given), the IC50 [1] is reported as > 100000 nM.
For COc1cccc(C(NC(C)=O)c2ccc3cccnc3c2O)c1 (stereo not given), the IC50 [1] was > 100000 nM.
Oc1c(C(Nc2ccccn2)c2ccccc2)ccc2cccnc12 (stereo not given) showed a t1/2 [2] of 11.4 h, a solubility [3] of 0.078 µM (≈ 0.0255 µg/mL) and a Stability [4] of 67.3%. The t1/2 [5] was 0.493 h, the solubility thermodynamic at 24 h [6] was 1170 µM (≈ 384 µg/mL) and the IC50 [1] was 2200 nM. It also gave a Drug metabolism [7] of 0.186 µM/min/mg, a t1/2 [8] of 8.6 min and a Drug metabolism [9] of 0.637 µM/min/mg. For the same molecule, the t1/2 [10] was 13.5 h.
In the case of CC(C)Oc1c(C(Nc2ccccn2)c2ccccc2)ccc2cccnc12 (stereo not given), the IC50 [1] is reported as > 100000 nM.
For CC(C)C(=O)NC(c1ccccc1Cl)c1ccc2cccnc2c1O (stereo not given), the IC50 [1] was > 100000 nM.
Molecule O=C(NC(c1ccccc1Cl)c1ccc2cccnc2c1O)c1ccccc1 (stereo not given) has an IC50 [1] of 800 nM.
Molecule Cc1ccccc1C(Nc1ccccn1)c1ccc2cccnc2c1O (stereo not given) has an IC50 [1] of 3600 nM.
Cc1ccc2ccc(C(Nc3ccccn3)c3ccccc3C)c(O)c2n1 (stereo not given) gave an IC50 [1] of 1600 nM.
Molecule Cc1cccc(NC(c2ccccc2[N+](=O)[O-])c2ccc3ccc(C)nc3c2O)n1 (stereo not given) has an IC50 [1] of 10700 nM.
Cc1ccnc(NC(c2ccccc2[N+](=O)[O-])c2ccc3ccc(C)nc3c2O)c1 (stereo not given) showed an IC50 [1] of 900 nM.
Molecule Cc1ccnc(NC(c2ccccn2)c2ccc3cccnc3c2O)c1 (stereo not given) has an IC50 [1] of 13400 nM.
For Cc1ccnc(NC(c2ccccn2)c2ccc3ccc(C)nc3c2O)c1 (stereo not given), the IC50 [1] was 2100 nM.
Molecule Cc1ccnc(NC(c2cccc([N+](=O)[O-])c2)c2ccc3cccnc3c2O)c1 (stereo not given) has an IC50 [1] of 4600 nM.
Cc1ccnc(NC(c2cccc([N+](=O)[O-])c2)c2ccc3ccc(C)nc3c2O)c1 (stereo not given) gave an IC50 [1] of 1100 nM.
Molecule Cc1ccc2ccc(C(Nc3ccccn3)c3cccc(OCc4ccccc4)c3)c(O)c2n1 (stereo not given) has an IC50 [1] of 1400 nM.
In the case of Cc1cccc(NC(c2cccc(OCc3ccccc3)c2)c2ccc3ccc(C)nc3c2O)n1 (stereo not given), the IC50 [1] is reported as 3500 nM.
Molecule COc1cccc(C(Nc2cc(C)ccn2)c2ccc3ccc(C)nc3c2O)c1 (stereo not given) has an IC50 [1] of 2000 nM.
Molecule Cc1ccnc(NC(c2ccc(Cl)c(Cl)c2)c2ccc3cccnc3c2O)c1 (stereo not given) has an IC50 [1] of 1500 nM.
In the case of Cc1ccnc(NC(c2ccc(Cl)c(Cl)c2)c2ccc3ccc(C)nc3c2O)c1 (stereo not given), the IC50 [1] is reported as 1200 nM.
For COc1ccc(C(Nc2ccccn2)c2ccc3cccnc3c2O)cc1OC (stereo not given), the IC50 [1] was 6200 nM.
COc1ccc(C(Nc2ccccn2)c2ccc3ccc(C)nc3c2O)cc1OC (stereo not given) showed an IC50 [1] of 3000 nM.
With Oc1c(C(Nc2ccccn2)c2ccc(F)cc2)ccc2cccnc12 (stereo not given) the IC50 [1] was 7100 nM.
Work on Cc1ccc2ccc(C(Nc3ccccn3)c3ccc(F)cc3)c(O)c2n1 (stereo not given) yielded an IC50 [1] of 2800 nM.
For Cc1ccc(C(Nc2ccccn2)c2ccc3ccc(C)nc3c2O)cc1 (stereo not given), the IC50 [1] was 2100 nM.
For CC(=O)NC(c1ccc(C)cc1)c1ccc2cccnc2c1O (stereo not given), the IC50 [1] was > 100000 nM.
In the case of CC(=O)NC(c1ccc(N(C)C)cc1)c1ccc2cccnc2c1O (stereo not given), the IC50 [1] is reported as > 100000 nM.
Work on CN(C)c1ccc(C(NC(=O)Cc2ccccc2)c2ccc3cccnc3c2O)cc1 (stereo not given) yielded an IC50 [1] of 7100 nM.
Work on Cc1ccnc(NC(c2ccc(N(C)C)cc2)c2ccc3cccnc3c2O)c1 (stereo not given) yielded an IC50 [1] of 3500 nM.
Cc1ccnc(NC(c2ccc(N(C)C)cc2)c2ccc3ccc(C)nc3c2O)c1 (stereo not given) showed an IC50 [1] of 2500 nM.

— ChEMBL document CHEMBL3112564, “Identification of clinically viable quinolinol inhibitors of botulinum neurotoxin A light chain” (J Med Chem, 2014)
